# PP1 counter: PP1-alpha (human) inhibition in PP5 counter-screen; P62136; purified PP1alpha, OMFP fluorescence; inhibition, % at 6.7 µM; 0.9% of 320,000 active; AID 2235;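 active means inhibition above the mean inhibition of all tested compounds plus 3 SD, computed separately for each screening campaign, cut at about 15% in these data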
# Target sequence (P62136 whole entry, looked up): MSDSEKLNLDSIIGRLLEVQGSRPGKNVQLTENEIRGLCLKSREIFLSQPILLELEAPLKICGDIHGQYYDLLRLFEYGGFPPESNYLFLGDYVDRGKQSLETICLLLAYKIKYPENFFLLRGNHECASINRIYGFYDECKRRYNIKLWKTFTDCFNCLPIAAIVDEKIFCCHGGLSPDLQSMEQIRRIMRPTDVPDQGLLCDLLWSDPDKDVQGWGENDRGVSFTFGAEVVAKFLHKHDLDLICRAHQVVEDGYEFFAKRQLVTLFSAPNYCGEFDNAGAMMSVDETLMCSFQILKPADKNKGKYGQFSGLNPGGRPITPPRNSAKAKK
# HCV core dimer: HCV core protein dimerization inhibition | TR-FRET GST/Flag-core106 dimerization, 1536-well | inhibition, % at 5 µM | 0.33% of 300,000 active;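 active means inhibition above the mean of all tested compounds plus 3 SD, set per screening campaign, cut at about 45% in these data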
#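 Assay system: Tagged HCV core106 pair (GST and Flag) | Buffer or medium: KF-containing HEPES buffer, pH 7.45, DTT, CHAPS, BSA | Also added: Eu donor and XL665 acceptor anti-tag antibodies | Dosing: One concentration, 5 µM, in 0.5% DMSO | Timing: 4 h at 22.5 °C | Technique: TR-FRET 671 and 617 nm emission | Repeats: Singlicate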
# EBNA-1 inh: blocks EBNA-1 binding to DNA | EBNA-1 DNA binding, fluorescence polarization | inhibition, % at 14.8 µM | 0.34% of 300,000 active; in the data active means inhibition above about 28%
# ZTA DNA inh: ZTA (EBV) inhibition in EBNA-1 counter-screen; P03206; ZTA-DNA binding, fluorescence polarization; inhibition, % at 11 µM; 0.15% of 320,000 active; AID 2234; in the data active means inhibition above about 33%
# Target sequence (P03206 whole entry, looked up): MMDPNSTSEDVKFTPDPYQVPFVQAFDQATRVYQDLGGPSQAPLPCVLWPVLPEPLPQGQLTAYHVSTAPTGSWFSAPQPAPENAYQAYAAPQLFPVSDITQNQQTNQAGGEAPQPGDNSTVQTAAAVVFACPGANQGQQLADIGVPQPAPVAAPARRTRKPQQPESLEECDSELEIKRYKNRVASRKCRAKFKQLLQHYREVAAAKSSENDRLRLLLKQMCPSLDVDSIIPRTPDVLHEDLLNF
# PP5 primary: inhibitors of human protein phosphatase 5 (PP5); purified PP5c, OMFP substrate fluorescence; inhibition, % at 6.7 µM; 0.18% of 320,000 active; AID 1987;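 active means inhibition above the campaign's mean inhibition across all tested compounds plus 3 SD, cut at about 9.5% in these data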;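 further: 0% = DMSO only and 100% = 100 µM cantharidin control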
# The depositor's hits bear a star; x = no result shown; + = active, no number. An excerpt weighted towards active compounds, which were near 1.7% of everything screened.
SMILES,PP1 counter,HCV core dimer,EBNA-1 inh,ZTA DNA inh,PP5 primary
CCCC(=O)N1CCN(c2ccc(NC(=O)c3cc4ccccc4o3)cc2)CC1,3.4,-8.6,3.3,3.1,2.4
Cc1noc(C)c1S(=O)(=O)NCc1ccc2c(c1)OCO2,-1.9,5.0,4.5,-7.2,1.5
Cc1cccc2c1N(CCCOc1ccccc1)C(=O)C2=O,17.3*,12.7,1.2,23.6,2.1
O=c1[nH]n2c(=O)c3c([nH]c2c1N=Nc1cccc(Cl)c1)CCC3,17.2*,11.7,-3.9,1.0,3.1
NS(=O)(=O)c1cccc(NC(=O)COC(=O)Cc2ccc(S(=O)(=O)N3CCCCC3)s2)c1,-1.3,30.6,-4.3,-11.4,0.9
CC(/C=C1\SC(=S)N(NS(=O)(=O)c2ccc(C)cc2)C1=O)=C\c1ccccc1,16.0*,12.3,23.1,22.7,-5.0
COc1cccc(-c2nnc3sc(-c4ccccn4)nn23)c1,-1.0,6.5,-4.2,5.2,1.3
O=C(COC(=O)CCS(=O)(=O)c1ccc(F)cc1)NC1CCCCC1,0.4,x,x,-2.9,-0.6
COc1ccc(Cl)cc1C(=O)NC(=S)Nc1cc(-c2nc3ccccc3[nH]2)ccc1C,3.4,47.3*,-4.3,0.4,3.2
O=C(/C=C/c1ccc(Br)o1)OCc1nc2ccsc2c(=O)[nH]1,-4.0,74.8*,2.5,-3.6,-1.5
CN(C)c1nc(OCCOC(=O)COc2ccc(Cl)cc2Cl)nc(N(C)C)n1,1.2,-2.7,-5.1,9.2,2.5
CC(C)(C)c1ccc(/C([O-])=C(/C(=S)NCc2ccco2)[n+]2ccccc2)cc1,10.7,53.2*,17.4,-7.0,1.3
O=C(CN1C(=O)/C(=C/c2cccc(Br)c2)SC1=S)NC1=NCCS1,1.1,49.6*,24.8,7.8,1.3
CCCC(=O)N1CCN(c2ccc(NC(=O)c3sc4ccccc4c3Cl)cc2)CC1,16.4*,-0.5,-4.8,7.5,1.4
O=c1cc(-c2cc3ccccc3o2)c2cc(O)ccc2o1,3.2,-0.9,4.4,9.8,0.8
COCc1cc(CN2CCCC2)c(O)c2ncccc12,7.5,-4.6,-3.9,7.8,0.6
CCN(CC)c1ccc(N=Cc2cc(Br)ccc2O)cc1,5.2,3.1,126.0*,184.4*,0.8
CCOC(=O)C(CCCP(=O)(c1ccccc1)c1ccccc1)(NC(C)=O)C(=O)OCC,-3.7,0.7,-9.5,-1.6,-0.6
Cc1c(C(=O)OCC(C)C)[nH]c2c1C(=O)CC(c1ccco1)C2 (stereo not given),0.3,46.9*,4.2,14.3,1.9
CCOC(=O)Cn1c(=NC(=O)CSC(C)=O)sc2ccccc21,-0.3,1.0,-4.3,0.8,-2.0
N=c1c(C(=O)NCc2ccco2)cc2c(=O)n3ccccc3nc2n1CCc1ccccc1,5.6,52.4*,3.4,-13.6,1.8
Cc1cccc(N(C(=O)CCC(=O)Nc2cc(C)on2)C(C(=O)NC2CCCC2)c2ccccc2)c1 (stereo not given),5.4,10.1,-6.6,-0.1,1.4
O=C(O)C1CC=CCC1C(=O)N1CCN(c2nc(-c3ccccc3Cl)c3cc(Br)ccc3n2)CC1 (stereo not given),17.4*,7.9,10.4,21.0,0.1
NC(=O)[C@H](Cc1cc2ccccc2s1)NC(=O)[C@@H]1CC2(CC(c3cccc(NC(=O)[C@@H]4CCC(=O)N4)c3)=NO2)CN1C(=O)/C=C/Sc1ccccc1 (stereo not given in full),17.5*,13.0,4.0,13.6,1.0
CC1(C)Cc2c(C#N)c(N3CCN(C(=O)c4ccccc4Cl)CC3)nc(-c3ccco3)c2CS1,17.4*,81.3*,8.1,-0.1,3.6
SMILES,PP1 counter,HCV core dimer,EBNA-1 inh,ZTA DNA inh,PP5 primary
CC(C)(C)CC(=O)Nc1nnc(SCC(=O)NC2CCCCC2)s1,0.6,5.6,0.7,7.7,1.0
CC(=O)Oc1ccc(N2C(=O)C3C(C2=O)C(C(=O)c2ccc(Cl)cc2)N2CCCC32)cc1 (stereo not given),-1.2,8.2,11.8,-7.4,-0.1
CC[C@H](C)/C=C(C)/C=C/C1=CC2=CC(=O)[C@]3(C)OC(=O)[C@@H](C(C)=O)[C@@H]3C2=CO1,-1.7,56.4*,-12.2,15.2,2.6
COc1ccc(NC(=O)c2ccc(-c3ccc([N+](=O)[O-])cc3)o2)cc1OC,2.1,4.6,1.1,14.5,1.7
O=C(Cn1c2ccccc2c(=O)c2ccccc21)N/N=C/c1ccc(N2CCCC2)c([N+](=O)[O-])c1,5.4,51.0*,-6.0,8.8,3.6
Cc1ccc(NC(=O)COC(=O)Cn2cnc3c2c(=O)n(C)c(=O)n3C)c(Cl)c1,-3.3,-0.3,0.2,6.2,-1.0
CCOC(=O)c1ccc(NNC(=O)CC)c([N+](=O)[O-])c1,-2.4,-2.4,1.9,-1.3,1.8
O=C(NCc1ccco1)c1nn2c(C(F)(F)F)cc(-c3cccs3)nc2c1Br,-0.5,53.8*,-11.3,13.6,2.3
CC(OC(=O)c1nn(C)c(=O)c2ccccc12)C(=O)Nc1ccc(S(N)(=O)=O)cc1 (stereo not given),-5.2,-2.8,2.0,6.2,-0.5
CC(C#N)(NC(=O)CN1CCN(S(=O)(=O)c2ccccc2C#N)CC1)C1CC1 (stereo not given),-1.4,x,x,5.8,1.0
COc1cccc(-n2c(C)c3c(OC)cccc(=O)c3c2C)c1,9.1,51.6*,3.6,3.5,-1.4
Cc1ccc(C(=O)Nc2ccc(S(=O)(=O)NC3=NCCCCC3)cc2)cc1S(=O)(=O)N1CCOCC1,-4.3,x,x,13.2,1.4
COc1ccc(/C=C/C(=O)NCC(=O)N/N=C/c2cc(Br)ccc2OCc2ccccc2)cc1,-2.3,49.1*,-1.5,-6.4,0.4
CCCNC(=O)c1ccc(N2CCC3(CC2)CC(c2ccccc2)=NO3)c(NC(=O)c2ccc(Br)cc2)c1,8.8,17.5,23.7,4.0,1.7
Cc1ccc(S(=O)(=O)CC(=O)c2cc(C)c(O)c(C)c2)cc1,-2.6,5.0,5.3,16.9,-0.2
COc1ccccc1N1CCN(Cc2cc(=O)n3ccsc3n2)CC1,-2.3,2.3,1.4,1.3,0.2
COc1ccc(NC2=NCC(Cc3ccc(Br)cc3)S2)cc1 (stereo not given),15.8*,-6.9,7.0,-0.4,3.7
O=C(Nc1ccc(S(=O)(=O)Nc2nccs2)cc1)c1nn(-c2ccccc2)ccc1=O,5.7,63.4*,-5.0,-1.6,-0.5
O=C(NCCNc1ccc([N+](=O)[O-])cc1)c1ccc(Cl)cc1,-4.3,0.4,-6.7,-13.0,-1.3
CC(=O)Nc1ccc(-c2csc(NC(=O)C3CC(=O)N(c4ccc5c(c4)OCCO5)C3)n2)cc1 (stereo not given),16.4*,20.4,-3.4,-11.3,4.1
O=C(CSc1ccc(Cl)cc1)Nc1ccccc1N1CCN(C(=O)c2ccc(Cl)cc2)CC1,15.2*,21.2,3.3,3.0,1.1
COc1cccc(NC(=O)c2cc(-c3ccc(C)o3)nc3ccccc23)c1,3.8,48.2*,2.0,-2.0,2.2
COc1ccc(-n2c(C)cc(-c3csc(N)n3)c2C)cc1,17.2*,35.9,3.7,4.3,0.6
CNc1nc(-c2c[nH]c3ccccc23)cs1,1.7,-19.1,9.2,31.3,1.2
COc1ccccc1/C=C/C=c1\sc2nc(=O)c(Cc3ccccc3)nn2c1=O,7.4,61.3*,-1.4,9.3,0.9
